Assay results from ChEMBL document CHEMBL1157326, “Nortriterpenoids from Schisandra lancifolia” (J Nat Prod, 2006).
≈ marks a conversion by molar mass, not a printed value.

Columns and labels:
[1] = tested on: Human immunodeficiency virus 1; assay: Antiviral activity against HIV1 3B in human C8166 cells assessed as inhibition of virus-induced cytopathic effect; type: functional, organism-based; details: Human immunodeficiency virus 1, 3B
Outline: (§1)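 C8166 cells were used for both assays, with AZT as the positive control. Protection from HIV-1 cytopathic effect gave the EC50, and MTT viability on the same cells, run in parallel, gave the CC50.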

[2] = Selectivity index, CC50 for human C8166 cells to EC50 for HIV1 3B; type: toxicity, cell-based; details: read-out: Ratio CC50/EC50
Outline: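 The ratio is built from a CC50 (MTT viability of C8166 cells) and an EC50 (inhibition of HIV-1 cytopathic effect in C8166 cells), both determined in parallel.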

[3] = Cytotoxicity against human C8166 cells by MTT method; type: cell-based; outline: as §1

| EC50 [1] | Structure (SMILES) | selectivity ratio [2] | CC50 [3] |
| --- | --- | --- | --- |
| 96.4 µg/mL (≈ 177 µM) | CC1=C[C@@H]([C@H]2[C@H](C)C(=O)[C@@]3(C)CC[C@]45C[C@]67OC(=O)C[C@H]6OC(C)(C)[C@@H]7C[C@H](O)[C@H]4C(=O)[C@@](O)(O5)[C@@H]23)OC1=O [LANCIFODILACTONE I] | > 2.08 | > 200 µg/mL |
| 88.3 µg/mL (≈ 151 µM) | CC(=O)O[C@H]1C[C@H]2C(C)(C)O[C@@H]3CC(=O)O[C@@]32C[C@]23CC[C@]4(C)C(=O)[C@@H](C)[C@H]([C@@H]5C=C(C)C(=O)O5)[C@@H]4[C@](O)(O2)C(=O)[C@H]13 [LANCIFODILACTONE J] | > 2.26 | > 200 µg/mL |
| 78.5 µg/mL (≈ 149 µM) | CC1=C[C@@H]([C@H]2[C@H](C)C(=O)[C@@]3(C)CC[C@]45C[C@]67OC(=O)C[C@H]6OC(C)(C)[C@@H]7CC=C4C(=O)[C@@](O)(O5)[C@@H]23)OC1=O [LANCIFODILACTONE K] | > 2.55 | > 200 µg/mL |
| 100 µg/mL (≈ 178 µM) | C[C@@H]1C(=O)[C@@]2(C)CC[C@]34C[C@]56OC(=O)C[C@H]5OC(C)(C)[C@@H]6C[C@H](O)[C@H]3C(=O)[C@@]3(O[C@H]5[C@H](OC(=O)[C@]5(C)O)[C@@H]1[C@H]32)O4 [LANCIFODILACTONE L] | > 2 | > 200 µg/mL |
| 76.6 µg/mL (≈ 141 µM) | CC1=C2[C@H]3OC(=O)[C@@H](C)[C@H]3O[C@]34O[C@@]5(CC[C@](C)(C1=O)[C@H]23)C[C@]12OC(=O)C[C@H]1OC(C)(C)[C@@H]2C[C@H](O)[C@H]5C4=O [LANCIFODILACTONE M] | > 2.61 | > 200 µg/mL |
| 77.6 µg/mL (≈ 143 µM) | C[C@@H]1C(=O)[C@@]2(C)CC[C@]34C[C@]56OC(=O)C[C@H]5OC(C)(C)[C@@H]6CC=C3C(=O)[C@@]3(O[C@H]5[C@H](OC(=O)[C@]5(C)O)[C@@H]1[C@H]32)O4 [LANCIFODILACTONE N] | 2.4 | 186 µg/mL (≈ 343 µM) |
| 0.0033 µg/mL (≈ 0.0123 µM) | Cc1cn([C@H]2C[C@H](N=[N+]=[N-])[C@@H](CO)O2)c(=O)[nH]c1=O [ZIDOVUDINE] | > 60600 | > 200 µg/mL |
